In ChEMBL document CHEMBL2417498, “Design and synthesis of 6,7-methylenedioxy-4-substituted phenylquinolin-2(1H)-one derivatives as novel anticancer agents that induce apoptosis with cell cycle arrest at G2/M phase” (Bioorg Med Chem, 2013):

Tests used:
MCF7 = test: Cytotoxicity against human MCF7 cells after 48 hrs by MTT assay; assay type: functional, cell-based; conditions: MCF7, 48 h
In short: (§1)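 Log-phase tumour cells grown in RPMI-1640 with 10% FBS, penicillin/streptomycin and 1% L-glutamine at 37 °C, 5% CO2. Cells treated with vehicle or a range of concentrations for 48 h. Growth measured by MTT reduction, absorbance at 570 nm. IC50 is the concentration giving 50% proliferation inhibition, from 3 independent experiments.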

[1] = Cytotoxicity against human 2774 cells after 48 hrs by MTT assay; assay type: functional, cell-based
[2] = Cytotoxicity against human Hep3B cells after 48 hrs by MTT assay; assay type: functional, cell-based, Hep 3B2
In short: (§2)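 Detroit 551 normal skin cells and Hep 3B hepatoma cells grown in DMEM with 10% FBS, penicillin/streptomycin and 1% L-glutamine at 37 °C, 5% CO2. Log-phase cells treated with vehicle or a range of concentrations for 48 h. MTT reduction read at 570 nm. IC50 (50% proliferation inhibition) taken from 3 independent experiments.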

[3] = Cytotoxicity against human H460 cells after 48 hrs by MTT assay; assay type: functional, cell-based; conditions: NCI-H460, 48 h; in short: as §1
A498 = test: Cytotoxicity against human A498 cells after 48 hrs by MTT assay; assay type: functional, cell-based; conditions: A498, 48 h; in short: as §1
Detroit 551 = test: Cytotoxicity against human Detroit 551 cells after 48 hrs by MTT assay; assay type: cell-based; conditions: Detroit 551, 48 h; in short: as §2
COLO 205 = test: Cytotoxicity against human COLO205 cells after 48 hrs by MTT assay; assay type: functional, cell-based; conditions: COLO 205, 48 h; in short: as §1
SK-OV-3 = test: Cytotoxicity against human SKOV3 cells after 48 hrs by MTT assay; assay type: functional, cell-based; conditions: SK-OV-3, 48 h; in short: as §1
HL-60 = test: Cytotoxicity against human HL60 cells after 48 hrs by MTT assay; assay type: functional, cell-based; conditions: HL-60, 48 h; in short: as §1

In the case of COc1ccccc1-c1cc(=O)[nH]c2cc3c(cc12)OCO3, the IC50 (MCF7) is reported as 27.1 µM, the IC50 [1] is reported as 18.8 µM and the IC50 [2] is reported as 23.3 µM. The IC50 [3] was over 25 µM, the IC50 (A498) was 9.8 µM and the IC50 (Detroit 551) was over 25 µM. It also gave an IC50 (COLO 205) of 18.1 µM, an IC50 (SK-OV-3) of 26.6 µM and an IC50 (HL-60) of 10 µM.
COc1cc(OC)cc(-c2cc(=O)[nH]c3cc4c(cc23)OCO4)c1 gave an IC50 (MCF7) of over 30 µM, an IC50 [1] of 8.3 µM and an IC50 [2] of over 10 µM. For the same compound, the IC50 [3] was over 10 µM, the IC50 (A498) was 11.7 µM and the IC50 (Detroit 551) was over 10 µM. The IC50 (COLO 205) was over 50 µM, the IC50 (SK-OV-3) was over 30 µM and the IC50 (HL-60) was 2.9 µM.
In the case of COc1cccc(-c2cc(=O)[nH]c3cc4c(cc23)OCO4)c1, the IC50 (MCF7) is reported as 14.9 µM, the IC50 [1] is reported as 15.6 µM and the IC50 [2] is reported as over 10 µM. The IC50 [3] was over 10 µM, the IC50 (A498) was over 50 µM and the IC50 (Detroit 551) was over 10 µM. The IC50 (COLO 205) was 39.6 µM, the IC50 (SK-OV-3) was 24.6 µM and the IC50 (HL-60) was over 10 µM.
Work on O=c1cc(-c2ccc(F)cc2)c2cc3c(cc2[nH]1)OCO3 yielded an IC50 (MCF7) of over 30 µM, an IC50 [1] of 17.6 µM and an IC50 [2] of over 20 µM. For the same compound, the IC50 [3] was over 20 µM, the IC50 (A498) was over 50 µM and the IC50 (Detroit 551) was over 20 µM. The IC50 (COLO 205) was over 50 µM, the IC50 (SK-OV-3) was over 30 µM and the IC50 (HL-60) was over 60 µM.
COc1cc(OC)c(-c2cc(=O)[nH]c3cc4c(cc23)OCO4)c(OC)c1 showed an IC50 (MCF7) of 21 µM, an IC50 [1] of over 30 µM and an IC50 [2] of over 100 µM. It also gave an IC50 [3] of 67.6 µM, an IC50 (A498) of over 50 µM and an IC50 (Detroit 551) of over 100 µM. It also gave an IC50 (COLO 205) of 37.4 µM, an IC50 (SK-OV-3) of over 30 µM and an IC50 (HL-60) of 75 µM.
COc1ccc(-c2cc(=O)[nH]c3cc4c(cc23)OCO4)cc1 showed an IC50 (MCF7) of over 30 µM, an IC50 [1] of over 30 µM and an IC50 [2] of over 20 µM. It also gave an IC50 [3] of over 20 µM, an IC50 (A498) of over 25 µM and an IC50 (Detroit 551) of over 20 µM. For the same compound, the IC50 (COLO 205) was over 50 µM, the IC50 (SK-OV-3) was 26.8 µM and the IC50 (HL-60) was over 20 µM.
In the case of COc1cccc(OC)c1-c1cc(=O)[nH]c2cc3c(cc12)OCO3, the IC50 (MCF7) is reported as 29.8 µM, the IC50 [1] is reported as over 30 µM and the IC50 [2] is reported as over 100 µM. For the same compound, the IC50 [3] was over 100 µM, the IC50 (A498) was over 50 µM and the IC50 (Detroit 551) was over 100 µM. For the same compound, the IC50 (COLO 205) was over 50 µM, the IC50 (SK-OV-3) was over 30 µM and the IC50 (HL-60) was over 100 µM.
For O=c1cc(-c2ccccc2)c2cc3c(cc2[nH]1)OCO3, the IC50 (MCF7) was 18.5 µM, the IC50 [1] was over 30 µM and the IC50 [2] was over 50 µM. It also gave an IC50 [3] of over 50 µM, an IC50 (A498) of 42.7 µM and an IC50 (Detroit 551) of over 50 µM. It also gave an IC50 (COLO 205) of over 50 µM, an IC50 (SK-OV-3) of over 30 µM and an IC50 (HL-60) of over 50 µM.
Work on O=c1[nH]cc(F)c(=O)[nH]1 [FLUOROURACIL] yielded an IC50 [3] of 26.7 µM and an IC50 (HL-60) of 22.3 µM.
COc1ccc(-c2cc(=O)[nH]c3cc4c(cc23)OCO4)cc1OC showed an IC50 (MCF7) of 14.3 µM, an IC50 [1] of 6.6 µM and an IC50 [2] of 14.6 µM. It also gave an IC50 [3] of 14.4 µM, an IC50 (A498) of 25.6 µM and an IC50 (Detroit 551) of 23.6 µM. It also gave an IC50 (COLO 205) of 16.8 µM, an IC50 (SK-OV-3) of 6.4 µM and an IC50 (HL-60) of 4.1 µM.
In the case of O=c1cc(-c2ccccc2F)c2cc3c(cc2[nH]1)OCO3, the IC50 (MCF7) is reported as over 30 µM, the IC50 [1] is reported as 26.4 µM and the IC50 [2] is reported as over 100 µM. The IC50 [3] was over 100 µM, the IC50 (A498) was over 50 µM and the IC50 (Detroit 551) was over 100 µM. The IC50 (COLO 205) was over 50 µM, the IC50 (SK-OV-3) was over 30 µM and the IC50 (HL-60) was over 100 µM.
Compound COc1cc([C@@H]2c3cc4c(cc3[C@@H](O[C@@H]3O[C@@H]5CO[C@@H](C)O[C@H]5[C@H](O)[C@H]3O)[C@H]3COC(=O)[C@H]23)OCO4)cc(OC)c1O [ETOPOSIDE] has an IC50 [3] of 1 µM and an IC50 (HL-60) of 5.48 µM.
COc1cc(-c2cc(=O)[nH]c3cc4c(cc23)OCO4)cc(OC)c1OC gave an IC50 (MCF7) of 4.5 µM, an IC50 [1] of 2.1 µM and an IC50 [2] of 5 µM. The IC50 [3] was 7.6 µM, the IC50 (A498) was over 50 µM and the IC50 (Detroit 551) was over 25 µM. It also gave an IC50 (COLO 205) of over 50 µM, an IC50 (SK-OV-3) of 0.93 µM and an IC50 (HL-60) of 2.3 µM.
Compound COc1ccc(OC)c(-c2cc(=O)[nH]c3cc4c(cc23)OCO4)c1 has an IC50 (MCF7) of 3.7 µM, an IC50 [1] of 6.5 µM and an IC50 [2] of 10 µM. It also gave an IC50 [3] of 10 µM, an IC50 (A498) of 28.9 µM and an IC50 (Detroit 551) of over 100 µM. For the same compound, the IC50 (COLO 205) was 6.1 µM, the IC50 (SK-OV-3) was 20 µM and the IC50 (HL-60) was 3.5 µM.
O=c1cc(-c2cccc(F)c2)c2cc3c(cc2[nH]1)OCO3 gave an IC50 (MCF7) of over 30 µM, an IC50 [1] of 24.5 µM and an IC50 [2] of over 20 µM. It also gave an IC50 [3] of over 20 µM, an IC50 (A498) of over 50 µM and an IC50 (Detroit 551) of over 20 µM. The IC50 (COLO 205) was over 50 µM, the IC50 (SK-OV-3) was over 30 µM and the IC50 (HL-60) was over 20 µM.
